In data set [1] the target is Sodium channel protein type 5 subunit alpha (Homo sapiens, UniProt Q14524). The experiment in a line: Inhibition of human NaV1.5 expressed in CHO cells at 31.6 uM by patch clamp assay. The data set is classed as cell-based.
Data set [2] in a line: Oral bioavailability in fasted Beagle dog at 2 umol/kg. The data set is classed as ADME, organism-based, Canis lupus familiaris. The following applies: in vivo. The gist of the method: (§1)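 Fasted male Beagle dogs, iv and po (N = 2 per route). Parameters derived by noncompartmental analysis of plasma concentrations.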
For data set [3], the target named is T1, Phosphatidylinositol 4,5-bisphosphate 3-kinase catalytic subunit beta isoform (Homo sapiens, UniProt P42338). The experiment in a line: Inhibition of human PI3K p110beta-mediated AKT phosphorylation at Ser473 in MDA-MB-468 cells after 2 hrs by fluorescence microplate cytometric analysis. The data set is classed as cell-based. In short, it runs like this:
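MDA-MB-468 cells kept in DMEM with 10% heat-inactivated FCS and L-glutamine. Seeded at 1500 cells/well, incubated overnight at 37 °C, 5% CO2. Exposed to compound for 2 h. Ser473 phospho-Akt detected with a specific antibody by laser scanning fluorescence microplate cytometry.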

The nature of data set [4]: Antiplatelet activity in human platelet rich plasma assessed as inhibition of collagen-induced platelet aggregation by light transmission aggregometry. The data set is classed as functional. In short, it runs like this: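 Healthy-donor blood drawn by venipuncture into sodium citrate (11 mM final in blood), then platelet rich plasma prepared. Collagen-induced aggregation measured by light transmission aggregometry, either in an aggregometer or in an in-house 96-well plate format.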

Data set [5] is described as follows: Toxicity in human adipocytes assessed as inhibition of insulin-induced glucose uptake at 3 to 40 uM. The following applies: adipocyte. The data set is classed as cell-based.
Data set [6] addresses Voltage-gated inwardly rectifying potassium channel KCNH2 (Homo sapiens, UniProt Q12809). The data set can be described thus: Inhibition of human ERG expressed in CHO cells at 31.6 uM by patch clamp assay. The format is cell-based.
The target in data set [7] is T2, Phosphatidylinositol 4,5-bisphosphate 3-kinase catalytic subunit delta isoform (Homo sapiens, UniProt O00329).
T2 sequence (O00329 whole entry): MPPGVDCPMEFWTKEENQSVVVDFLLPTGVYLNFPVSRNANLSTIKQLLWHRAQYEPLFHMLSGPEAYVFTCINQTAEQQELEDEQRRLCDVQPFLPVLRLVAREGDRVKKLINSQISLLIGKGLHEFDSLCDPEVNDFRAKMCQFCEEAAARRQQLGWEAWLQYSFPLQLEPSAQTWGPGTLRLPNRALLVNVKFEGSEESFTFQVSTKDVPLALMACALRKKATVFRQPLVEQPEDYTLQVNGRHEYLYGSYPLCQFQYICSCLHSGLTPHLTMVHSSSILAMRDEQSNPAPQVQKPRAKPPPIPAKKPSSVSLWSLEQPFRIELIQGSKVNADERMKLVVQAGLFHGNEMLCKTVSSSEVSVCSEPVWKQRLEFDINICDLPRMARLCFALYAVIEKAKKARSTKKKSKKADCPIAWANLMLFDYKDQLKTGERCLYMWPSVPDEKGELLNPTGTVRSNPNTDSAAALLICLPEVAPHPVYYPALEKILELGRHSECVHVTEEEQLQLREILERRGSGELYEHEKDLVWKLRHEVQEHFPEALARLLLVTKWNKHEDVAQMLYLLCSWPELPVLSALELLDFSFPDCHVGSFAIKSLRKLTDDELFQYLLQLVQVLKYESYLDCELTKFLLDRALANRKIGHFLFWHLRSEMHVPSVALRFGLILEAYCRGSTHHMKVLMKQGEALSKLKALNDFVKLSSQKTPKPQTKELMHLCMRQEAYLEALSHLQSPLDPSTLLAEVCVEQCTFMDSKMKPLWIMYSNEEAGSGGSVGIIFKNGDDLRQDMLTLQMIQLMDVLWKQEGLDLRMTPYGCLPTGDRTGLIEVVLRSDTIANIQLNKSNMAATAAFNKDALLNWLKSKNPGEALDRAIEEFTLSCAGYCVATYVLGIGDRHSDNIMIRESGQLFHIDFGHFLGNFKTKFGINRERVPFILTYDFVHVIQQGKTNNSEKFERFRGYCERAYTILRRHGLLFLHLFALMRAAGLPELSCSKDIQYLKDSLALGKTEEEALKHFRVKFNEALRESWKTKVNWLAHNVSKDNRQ
The experiment in a line: Inhibition of human recombinant His6-tagged PI3K p110delta expressed in baculovirus infected cells using DiC8-PI(4,5)P2 as substrate after 20 mins by AlphaScreen assay.

Another data set deals with Canis familiaris. The data set can be described thus: Ex-vivo antiplatelet activity in iv dosed Beagle dog whole blood assessed as inhibition of ADP-induced platelet aggregation administered as bolus infusion for 1 min followed by continuous infusion for 29 mins. The data set is classed as functional, organism-based. The following applies: Canis lupus familiaris. In short, it runs like this: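 Anaesthetized, intubated, ventilated beagles (N = 2). Femoral artery intima damaged and flow reduced to give cyclic flow reductions. Control period vehicle iv (30% cyclodextrin). Then 5 ascending 30-min periods, each a bolus over 1 min plus continuous infusion for 29 min. Tongue incision bleeding time from 15 min, capped at 15 min. Blood at 20 min for ex vivo aggregation and plasma level. EC50 fitted sigmoidally; EC_BT:2 from an exponential fit.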

The nature of data set [8]: Half life in human liver microsomes at 2 uM. The format is ADME, Microsome.
A short description of data set [9]: Solubility of the compound in HBSS buffer at pH 7.4 by LC-MS analysis. The data set is classed as physicochemical.
Data set [10] is described as follows: Antiplatelet activity in Beagle dog whole blood assessed as inhibition of ADP-induced platelet aggregation by impedance aggregometry. The following applies: Canis lupus familiaris. The data set is classed as functional, tissue-based. In short, it runs like this:
(§2)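 Citrated whole blood drawn by venipuncture from healthy human donors or beagle dogs, sodium citrate at 11 mM final in blood. ADP-induced aggregation read by Multiplate impedance aggregometry. N > 3.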

Data set [11] has as its target Voltage-gated potassium channel, IKs; KCNQ1(Kv7.1)/KCNE1(MinK) (Homo sapiens, UniProt P51787+P15382). The experiment in a line: Inhibition of human IKs expressed in CHO cells at 31.6 uM by patch clamp assay. The data set is classed as cell-based.
The next data set deals with Liver microsomes. The data set can be described thus: Drug metabolism in human liver microsomes assessed as reactive metabolite formation after 30 mins in presence of glutathione relative to clozapine. The data set is classed as ADME, Microsome. The following applies: 0.5 h. In short, it runs like this:
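Incubation with human liver microsomes (1 mg/mL) plus glutathione for 30 min. Summed glutathione-adduct peak areas divided by the major adduct peak area of clozapine control (average, N = 3). Ratio >1 ranked high, 0.25–1 medium, <0.25 low.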

The nature of data set [12]: Clearance in fasted Beagle dog at 1 umol/kg, iv and 2 umol/kg, po. The format is ADME, organism-based, Canis lupus familiaris. The following applies: in vivo. The gist of the method:
as §1

The target of data set [13] is T1, Phosphatidylinositol 4,5-bisphosphate 3-kinase catalytic subunit beta isoform. The data set can be described thus: Inhibition of human recombinant His6-tagged PI3K p110beta expressed in baculovirus infected cells using DiC8-PI(4,5)P2 as substrate after 20 mins by AlphaScreen assay.
Data set [14] can be described thus: Antiplatelet activity in human whole blood assessed as inhibition of ADP-induced platelet aggregation by impedance aggregometry. The format is functional, tissue-based. In short, it runs like this: as §2
The nature of data set [15]: Fraction unbound in dog plasma after 18 hrs by equilibrium dialysis method. The format is ADME, cell-free, Canis lupus familiaris. The gist of the method: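 Unbound plasma fraction determined by equilibrium dialysis, 18 h at 37 °C.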
The test system of the next data set is Rattus norvegicus. The data set can be described thus: Toxicity in overnight fasted Sprague-Dawley rat assessed as induction of insulin resistance at 0.2 to 1.6 ug/kg/min administered as infusion for 30 mins. The following applies: in vivo, iv, 0.5 h.
The next data set is filed under the species Homo sapiens. The data set can be described thus: Selectivity ratio of IC50 for human PI3K p110alpha to IC50 for human PI3K p110beta.

Each structure is given as a SMILES string. ≈ marks a conversion by molar mass, not a printed value.

T1 sequence (P42338 whole entry, canonical isoform): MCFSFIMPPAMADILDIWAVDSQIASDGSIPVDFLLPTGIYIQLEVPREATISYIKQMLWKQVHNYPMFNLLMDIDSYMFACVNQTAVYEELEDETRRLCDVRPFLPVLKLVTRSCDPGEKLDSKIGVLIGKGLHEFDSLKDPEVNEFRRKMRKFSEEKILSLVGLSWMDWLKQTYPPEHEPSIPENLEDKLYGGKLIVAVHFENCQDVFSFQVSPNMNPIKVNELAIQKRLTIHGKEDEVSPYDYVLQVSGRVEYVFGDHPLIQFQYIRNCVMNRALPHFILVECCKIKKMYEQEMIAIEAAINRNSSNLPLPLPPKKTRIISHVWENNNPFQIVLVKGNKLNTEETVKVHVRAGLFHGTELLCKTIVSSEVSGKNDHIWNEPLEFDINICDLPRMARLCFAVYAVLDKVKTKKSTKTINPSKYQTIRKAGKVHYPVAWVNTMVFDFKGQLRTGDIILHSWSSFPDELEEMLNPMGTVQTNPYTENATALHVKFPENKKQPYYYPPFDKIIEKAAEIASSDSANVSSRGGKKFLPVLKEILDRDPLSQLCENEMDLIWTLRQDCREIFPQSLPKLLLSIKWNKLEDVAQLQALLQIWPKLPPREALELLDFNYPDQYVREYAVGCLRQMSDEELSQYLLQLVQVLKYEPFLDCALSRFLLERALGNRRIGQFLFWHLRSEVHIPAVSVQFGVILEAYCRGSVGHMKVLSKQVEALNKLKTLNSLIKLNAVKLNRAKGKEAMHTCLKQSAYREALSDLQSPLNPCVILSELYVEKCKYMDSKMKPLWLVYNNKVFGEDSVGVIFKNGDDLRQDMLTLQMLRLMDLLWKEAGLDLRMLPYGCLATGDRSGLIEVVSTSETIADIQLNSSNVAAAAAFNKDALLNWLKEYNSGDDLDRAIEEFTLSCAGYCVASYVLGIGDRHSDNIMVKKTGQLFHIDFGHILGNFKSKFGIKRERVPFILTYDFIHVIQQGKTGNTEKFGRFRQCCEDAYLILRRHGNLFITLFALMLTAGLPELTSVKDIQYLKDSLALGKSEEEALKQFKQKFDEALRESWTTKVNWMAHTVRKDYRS
Sequence of Voltage-gated potassium channel, IKs; KCNQ1(Kv7.1)/KCNE1(MinK) (P51787 whole entry): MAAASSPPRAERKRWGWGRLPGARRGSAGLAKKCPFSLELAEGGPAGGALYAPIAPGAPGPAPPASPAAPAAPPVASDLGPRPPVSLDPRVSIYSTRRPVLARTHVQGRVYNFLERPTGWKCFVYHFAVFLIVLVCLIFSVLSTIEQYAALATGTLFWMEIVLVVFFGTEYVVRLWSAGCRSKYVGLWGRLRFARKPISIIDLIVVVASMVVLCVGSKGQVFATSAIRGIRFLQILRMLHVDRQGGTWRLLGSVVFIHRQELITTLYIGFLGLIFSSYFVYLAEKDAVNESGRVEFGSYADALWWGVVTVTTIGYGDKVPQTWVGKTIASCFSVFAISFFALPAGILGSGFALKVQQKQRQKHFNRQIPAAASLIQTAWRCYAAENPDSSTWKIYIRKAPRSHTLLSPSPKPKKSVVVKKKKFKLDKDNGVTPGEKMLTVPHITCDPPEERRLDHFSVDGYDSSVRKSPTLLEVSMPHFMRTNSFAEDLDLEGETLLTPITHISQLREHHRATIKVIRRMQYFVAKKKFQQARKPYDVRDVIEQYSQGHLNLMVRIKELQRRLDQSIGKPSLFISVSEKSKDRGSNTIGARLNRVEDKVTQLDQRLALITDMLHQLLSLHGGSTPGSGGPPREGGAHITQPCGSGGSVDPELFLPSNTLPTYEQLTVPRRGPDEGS
Sequence of Voltage-gated inwardly rectifying potassium channel KCNH2 (Q12809 whole entry, canonical isoform): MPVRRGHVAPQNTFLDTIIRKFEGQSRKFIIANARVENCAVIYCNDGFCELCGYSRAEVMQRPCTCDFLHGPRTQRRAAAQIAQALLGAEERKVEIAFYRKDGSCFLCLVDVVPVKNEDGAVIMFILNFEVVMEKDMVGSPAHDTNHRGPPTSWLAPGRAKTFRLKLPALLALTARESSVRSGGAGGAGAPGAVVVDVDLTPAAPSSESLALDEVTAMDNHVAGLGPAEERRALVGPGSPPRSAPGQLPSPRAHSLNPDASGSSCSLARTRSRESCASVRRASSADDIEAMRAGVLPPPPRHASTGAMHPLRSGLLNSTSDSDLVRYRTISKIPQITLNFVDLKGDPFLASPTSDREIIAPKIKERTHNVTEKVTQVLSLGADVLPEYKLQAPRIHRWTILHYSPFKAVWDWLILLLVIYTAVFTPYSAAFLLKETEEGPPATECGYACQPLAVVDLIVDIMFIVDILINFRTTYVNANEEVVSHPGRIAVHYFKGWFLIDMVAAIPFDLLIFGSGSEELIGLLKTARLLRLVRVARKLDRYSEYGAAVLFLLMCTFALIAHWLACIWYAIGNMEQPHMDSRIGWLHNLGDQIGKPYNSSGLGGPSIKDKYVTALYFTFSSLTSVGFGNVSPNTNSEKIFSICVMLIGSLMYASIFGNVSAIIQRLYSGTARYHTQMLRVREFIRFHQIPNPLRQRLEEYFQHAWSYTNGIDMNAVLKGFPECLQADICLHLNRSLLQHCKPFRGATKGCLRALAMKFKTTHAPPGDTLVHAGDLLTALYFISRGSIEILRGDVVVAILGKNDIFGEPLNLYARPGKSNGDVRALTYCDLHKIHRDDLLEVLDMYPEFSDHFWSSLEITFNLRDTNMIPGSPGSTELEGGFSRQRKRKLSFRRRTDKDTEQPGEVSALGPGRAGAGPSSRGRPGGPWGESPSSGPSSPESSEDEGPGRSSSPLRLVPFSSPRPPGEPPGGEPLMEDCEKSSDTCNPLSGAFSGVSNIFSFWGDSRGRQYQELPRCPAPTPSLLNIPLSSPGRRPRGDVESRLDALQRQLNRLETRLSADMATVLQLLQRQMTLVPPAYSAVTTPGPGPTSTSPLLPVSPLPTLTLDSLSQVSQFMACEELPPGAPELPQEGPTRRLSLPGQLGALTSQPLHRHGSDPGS
Sequence of Sodium channel protein type 5 subunit alpha (Q14524 whole entry): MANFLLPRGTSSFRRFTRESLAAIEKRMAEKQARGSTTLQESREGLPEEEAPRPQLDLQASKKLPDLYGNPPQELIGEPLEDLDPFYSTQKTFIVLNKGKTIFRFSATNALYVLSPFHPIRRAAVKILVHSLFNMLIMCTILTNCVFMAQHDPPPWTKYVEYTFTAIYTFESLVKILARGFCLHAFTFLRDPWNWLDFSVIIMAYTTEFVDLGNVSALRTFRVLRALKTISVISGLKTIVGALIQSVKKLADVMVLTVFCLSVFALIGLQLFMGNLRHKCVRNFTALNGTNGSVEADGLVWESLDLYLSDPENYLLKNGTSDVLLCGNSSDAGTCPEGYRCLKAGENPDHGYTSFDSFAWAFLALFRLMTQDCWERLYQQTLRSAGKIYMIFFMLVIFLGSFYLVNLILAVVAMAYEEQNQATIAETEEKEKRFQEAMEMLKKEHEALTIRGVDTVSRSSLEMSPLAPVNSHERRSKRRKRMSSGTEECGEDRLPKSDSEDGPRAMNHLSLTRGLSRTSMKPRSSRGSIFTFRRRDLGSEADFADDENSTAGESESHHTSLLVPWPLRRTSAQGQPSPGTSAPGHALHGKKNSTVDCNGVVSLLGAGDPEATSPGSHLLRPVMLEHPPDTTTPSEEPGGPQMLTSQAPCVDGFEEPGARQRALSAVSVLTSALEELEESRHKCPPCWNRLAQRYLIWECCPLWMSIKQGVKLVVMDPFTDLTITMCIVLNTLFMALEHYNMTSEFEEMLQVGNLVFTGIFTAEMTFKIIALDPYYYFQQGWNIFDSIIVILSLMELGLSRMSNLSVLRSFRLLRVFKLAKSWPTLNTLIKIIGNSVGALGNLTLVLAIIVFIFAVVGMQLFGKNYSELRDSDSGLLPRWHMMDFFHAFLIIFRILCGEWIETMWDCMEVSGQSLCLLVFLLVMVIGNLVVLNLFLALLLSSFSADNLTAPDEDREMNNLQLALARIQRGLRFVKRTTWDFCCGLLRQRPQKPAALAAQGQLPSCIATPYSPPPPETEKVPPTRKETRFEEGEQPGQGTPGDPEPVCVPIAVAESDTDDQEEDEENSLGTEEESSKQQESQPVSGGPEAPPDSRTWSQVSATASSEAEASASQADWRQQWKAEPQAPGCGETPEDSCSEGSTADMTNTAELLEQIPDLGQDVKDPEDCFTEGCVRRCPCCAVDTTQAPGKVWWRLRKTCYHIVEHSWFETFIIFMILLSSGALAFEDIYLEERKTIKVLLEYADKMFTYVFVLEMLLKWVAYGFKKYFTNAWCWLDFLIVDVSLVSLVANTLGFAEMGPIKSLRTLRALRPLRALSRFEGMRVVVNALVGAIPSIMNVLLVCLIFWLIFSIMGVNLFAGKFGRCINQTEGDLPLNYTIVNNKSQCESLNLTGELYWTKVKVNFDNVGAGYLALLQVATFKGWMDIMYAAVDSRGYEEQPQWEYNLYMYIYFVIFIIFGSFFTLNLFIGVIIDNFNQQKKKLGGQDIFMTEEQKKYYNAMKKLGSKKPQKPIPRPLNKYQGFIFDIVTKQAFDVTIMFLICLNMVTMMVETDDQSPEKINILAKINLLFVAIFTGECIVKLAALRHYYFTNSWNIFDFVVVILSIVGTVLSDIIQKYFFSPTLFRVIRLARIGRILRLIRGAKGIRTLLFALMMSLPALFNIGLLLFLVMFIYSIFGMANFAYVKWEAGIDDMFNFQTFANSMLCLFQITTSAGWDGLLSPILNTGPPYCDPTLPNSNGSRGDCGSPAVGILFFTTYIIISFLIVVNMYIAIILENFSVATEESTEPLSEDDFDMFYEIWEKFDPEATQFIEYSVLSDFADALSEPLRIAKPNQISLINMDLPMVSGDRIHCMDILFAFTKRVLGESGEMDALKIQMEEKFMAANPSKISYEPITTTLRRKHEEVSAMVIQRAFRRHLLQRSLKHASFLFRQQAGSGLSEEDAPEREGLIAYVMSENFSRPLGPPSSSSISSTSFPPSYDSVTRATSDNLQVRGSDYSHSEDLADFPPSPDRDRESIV

On to `C[C@H]1CN(c2cc(N(CCO)Cc3cccc4ccccc34)[nH]c(=O)n2)CCO1`, for which the “inhibition (INH)” value in data set [1], in data set [6] and in data set [11] was “Not Active” throughout. Besides, the bioavailability in [2] is 25%. The IC50 in data set [3] was found to be 0.195 µM; in data set [4], 0.4 µM; in data set [7] it was 0.168 µM; in [10], 3.8 µM; in [13] it was 0.038 µM; in data set [14] it was 2.1 µM. Also, the Activity result (in data set [5]; in the data set on Rattus norvegicus) was “Non-toxic” each time. Further, the EC50 in the data set with Canis familiaris is 1.1 µM. Further, in the data set with Canis familiaris, the inhibition entry is “Dose-dependent effect”. In addition, in [8], the half-life at 2 µM was over 2.88 h. The compound further registered a solubility in [9] of 100 µM (≈ 39.4 µg/mL). For the same compound, the Drug metabolism entry in the data set on Liver microsomes is on record as “Not Active”. In [12], this compound returned a clearance of 18 mL/min/kg. Further, in data set [15], the unbound share (fraction unbound) at 18 h is 0.3. Moreover, the Ratio IC50 in the data set listed under Homo sapiens is over 700.

Values taken from ChEMBL document CHEMBL2163325, “Discovery of phosphoinositide 3-kinases (PI3K) p110β isoform inhibitor 4-[2-hydroxyethyl(1-naphthylmethyl)amino]-6-[(2S)-2-methylmorpholin-4-yl]-1H-pyrimidin-2-one, an effective antithrombotic agent without associated bleeding and insulin resistance” (Bioorg Med Chem Lett, 2012).
